The values that follow come from ChEMBL document CHEMBL1148736, “N-Acylthiadiazolines, a new class of liver X receptor agonists with selectivity for LXRbeta” (J Med Chem, 2007).

In series [1] the target is T1, Oxysterols receptor LXR-alpha (Homo sapiens) (UniProt Q13133).
T1 sequence (whole entry): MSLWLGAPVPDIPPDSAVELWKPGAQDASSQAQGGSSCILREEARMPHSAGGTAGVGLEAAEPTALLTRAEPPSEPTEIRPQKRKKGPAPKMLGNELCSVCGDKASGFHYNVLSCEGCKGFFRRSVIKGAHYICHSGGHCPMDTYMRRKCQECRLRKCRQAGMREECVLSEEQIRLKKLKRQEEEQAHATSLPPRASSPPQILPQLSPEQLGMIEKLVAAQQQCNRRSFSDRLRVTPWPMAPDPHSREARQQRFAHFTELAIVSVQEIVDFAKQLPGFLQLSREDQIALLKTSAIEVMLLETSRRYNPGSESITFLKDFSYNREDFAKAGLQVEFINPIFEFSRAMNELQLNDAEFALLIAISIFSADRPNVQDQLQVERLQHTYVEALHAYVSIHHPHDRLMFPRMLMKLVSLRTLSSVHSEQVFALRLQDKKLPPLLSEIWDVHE
The series can be described thus: Displacement of [3H]T-0901317 from GAL-linked human LXRalpha expressed in THP1 cells at 20 uM by SPA relative to GW-3965. It is filed as cell-based. The following applies: THP-1. In a few lines: (§1)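 Scintillation proximity displacement with His-tagged hLXRα or hLXRβ LBD (200 ng/well) and 30 nM [3H]T0901317. Beads 0.2 mg/well in phosphate buffer with EDTA, NaCl, DTT, CHAPS, 10% glycerol. 12-point curves from 20 µM; shaken 3 h at room temperature. No-competitor wells = 100% binding; nonspecific binding without protein. Efficacy = maximal displacement relative to reference dual agonist.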

Series [2] is described as follows: Bioavailability in C57BL/6 mouse at 20 mg/kg, po. It is filed as ADME, organism-based. The following applies: in vivo. In a few lines: (§2)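 Mouse PK study, IV and PO; compound formulated at 2.5 mg/mL in PEG300/Tween 80 (4:1). IV dose 5 mpk (AUC, Cmax, clearance, Vss); oral dose 20 mpk (AUC, Cmax, bioavailability, t1/2).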
The next series concerns HepG2. The series can be described thus: Increase in FAS gene expression in HepG2 cells at 1 uM relative to GW-3965. Format: functional, Homo sapiens.
The target in series [3] is T2, Oxysterols receptor LXR-beta (Homo sapiens) (UniProt P55055).
T2 sequence (whole entry): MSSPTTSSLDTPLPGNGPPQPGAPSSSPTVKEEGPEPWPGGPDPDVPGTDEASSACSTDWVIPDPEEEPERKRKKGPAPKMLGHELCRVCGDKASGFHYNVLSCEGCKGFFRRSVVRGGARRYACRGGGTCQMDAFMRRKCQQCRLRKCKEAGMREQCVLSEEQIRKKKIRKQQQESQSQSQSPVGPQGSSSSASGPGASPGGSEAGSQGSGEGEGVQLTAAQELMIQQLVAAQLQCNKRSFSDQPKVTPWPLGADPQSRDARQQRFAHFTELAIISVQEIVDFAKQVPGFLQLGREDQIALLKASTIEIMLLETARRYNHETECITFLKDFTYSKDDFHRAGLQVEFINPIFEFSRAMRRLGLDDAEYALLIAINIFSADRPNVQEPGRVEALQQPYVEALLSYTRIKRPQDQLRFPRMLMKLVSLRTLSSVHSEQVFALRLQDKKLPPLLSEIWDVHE
The experiment in a line: Displacement of [3H]T-0901317 from GAL-linked human LXRbeta expressed in THP1 cells at 20 uM by SPA relative to GW-3965. Format: cell-based. The following applies: THP-1. In a few lines: as §1

For series [4], the target named is T3, Nuclear receptor subfamily 1 group I member 2 (Homo sapiens, UniProt O75469).
T3 sequence (O75469 whole entry): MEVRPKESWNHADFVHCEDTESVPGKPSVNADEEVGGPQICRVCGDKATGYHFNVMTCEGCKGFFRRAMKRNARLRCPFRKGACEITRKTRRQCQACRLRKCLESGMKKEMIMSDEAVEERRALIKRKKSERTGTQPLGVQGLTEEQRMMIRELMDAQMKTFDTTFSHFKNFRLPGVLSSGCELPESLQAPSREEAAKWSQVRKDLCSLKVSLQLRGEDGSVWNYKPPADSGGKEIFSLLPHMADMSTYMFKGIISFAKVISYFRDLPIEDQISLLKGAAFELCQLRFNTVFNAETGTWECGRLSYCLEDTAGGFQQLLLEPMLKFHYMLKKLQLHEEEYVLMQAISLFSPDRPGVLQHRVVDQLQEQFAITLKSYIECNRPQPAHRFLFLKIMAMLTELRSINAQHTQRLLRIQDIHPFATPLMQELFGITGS
The series can be described thus: Activity at PXR by cell based assay. It is filed as functional.

Another series relates to Hepatocyte. The series can be described thus: Induction on FAS gene expression in human primary hepatocytes at 1 uM. Format: functional, cell-based. In a few lines:
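Primary human hepatocytes treated with 1 µM compound; FAS mRNA measured by TaqMan-based qRT-PCR.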

The next series deals with Macrophage. The experiment in a line: Induction of APO-AI-dependent cholesterol efflux in mouse macrophages. It is filed as functional, cell-based. In a few lines: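 Peritoneal macrophages labelled 24 h with [3H]cholesterol (1.0 µCi/mL) plus ACAT inhibitor 58-035 (2 µg/mL), with compound. Then 2–4 h equilibration in label-free medium with compound. Efflux for 4 h into DMEM/0.2% BSA with or without apoAI (15 µg/mL). apoAI-dependent efflux = medium radioactivity as % of total cell plus medium. Triplicate.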

In series [5] the target is T4, Bile acid receptor (Homo sapiens) (UniProt Q96RI1).
T4 sequence (whole entry): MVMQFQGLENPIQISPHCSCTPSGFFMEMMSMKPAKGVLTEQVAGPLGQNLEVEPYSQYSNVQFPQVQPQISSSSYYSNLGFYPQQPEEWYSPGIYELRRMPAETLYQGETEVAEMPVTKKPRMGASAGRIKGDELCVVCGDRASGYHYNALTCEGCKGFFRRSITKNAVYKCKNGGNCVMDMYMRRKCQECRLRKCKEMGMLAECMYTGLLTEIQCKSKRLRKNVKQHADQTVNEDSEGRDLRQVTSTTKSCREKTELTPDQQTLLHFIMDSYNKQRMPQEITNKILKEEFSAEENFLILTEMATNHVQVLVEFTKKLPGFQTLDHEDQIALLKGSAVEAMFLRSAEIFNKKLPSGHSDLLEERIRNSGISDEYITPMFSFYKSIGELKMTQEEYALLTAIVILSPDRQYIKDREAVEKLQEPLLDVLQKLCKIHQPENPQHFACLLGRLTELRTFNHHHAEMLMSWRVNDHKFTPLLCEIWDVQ
The experiment in a line: Activity at FXR by cell based assay. It is filed as functional.

Series [6] is described as follows: Clearance in C57BL/6 mouse at 5 mg/kg, iv. It is filed as ADME, organism-based. Also noted: dose 5 mg/kg, route intravenous. The following applies: in vivo. An outline of the steps:
as §2

The term bioavailability denotes dose-corrected exposure relative to a reference, in per cent. Read a high bioavailability as good availability. For orientation: clearance means a measure of how efficiently the substance is removed, as volume per time. Low values mean a low capacity for elimination, high ones a high capacity for elimination.

Each structure is given as a SMILES string. Calls of active or inactive are those of the source. No cut-off for these calls is given here.

For `COc1cccc(C2SC(c3ccc(Cl)cc3)=NN2C(=O)c2c(F)cc(F)cc2F)c1OC` (racemic), the Efficacy in [1] was 52%; in series [3], 100%. In series [2], this molecule showed a bioavailability of 28%. Also, the Activity is given as 10% with HepG2 and “Not Active” in series [4]. In addition, the result (in the series with Hepatocyte; in series [5]) was inactive. Moreover, in the series with Macrophage, the result was Active. In series [6], this molecule gave a clearance of 12.2 mL/min/kg.
